Experimental data published in ChEMBL document CHEMBL1156107, “Synthesis of new alkylaminooxysterols with potent cell differentiating activities: identification of leads for the treatment of cancer and neurodegenerative diseases” (J Med Chem, 2009).
Calls of active or inactive are those of the source. The rule behind the calls is not given here.

Columns and labels:
U-937 [1] = assay: Induction of dendrite out growth in IL-4/GMCSF-stimulated human U937 cells assessed as dendrite length at 100 nM after 48 hrs by light microscopy; type: functional
Summary of the method: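 U937 cells at 1.1 × 10⁶ cells/mL were primed with 10 ng/mL PMA for 48 h in RPMI with 10% heat-inactivated serum. Adherent cells were then given 100 ng/mL IL-4 plus 100 ng/mL GM-CSF or 100 nM compound for 48 h. Dendrite length scored by light microscopy, from none to over 100 μm with a contact network.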

U-937 [2] = assay: Cytotoxicity against human U937 cells after 3 days by trypan blue exclusion assay; type: functional, cell-based
Summary of the method: (§1)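 U937 and P19 cells treated with compound. Cell death scored by trypan blue exclusion, with cells scraped, suspended in 0.25% w/v trypan blue in PBS and counted in a Malassez cell. IC50 is the concentration giving 50% cytotoxicity.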

P19 [3] = assay: Induction of dendrite out growth in IL-4/GMCSF-stimulated mouse P19 cells assessed as dendrite length at 100 nM after 48 hrs by light microscopy; type: functional
P19 [4] = assay: Cytotoxicity against mouse P19 cells after 3 days by trypan blue exclusion assay; type: functional, cell-based; summary of the method: as §1
U-937 [5] = assay: Cytotoxicity against human U937 cells up to 20 uM after 3 days by trypan blue exclusion assay; type: functional, cell-based; summary of the method: as §1
P19 [6] = assay: Cytotoxicity against mouse P19 cells up to 20 uM after 3 days by trypan blue exclusion assay; type: functional, cell-based; summary of the method: as §1
[7] = Homo sapiens, U-937, 72 h, read-out: IC50
[8] = Mus musculus, P19, 72 h, read-out: IC50

Structure (SMILES) | Activity (U-937 [1]) | IC50 (U-937 [2]; u-937) | Activity (P19 [3]) | IC50 (P19 [4]; p19) | IC50 (U-937 [2]; [7]) [µM] | IC50 (P19 [4]; [8]) [µM] | Activity (U-937 [5]) | Activity (P19 [6])
CC(C)CCC[C@@H](C)[C@H]1CC[C@H]2[C@@H]3CC=C4C[C@@H](O)CC[C@]4(C)[C@H]3CC[C@]12C [CHOLESTEROL] | inactive | Not Active | inactive | Not Active |  |  |  | 
CC(C)CCC[C@@H](C)[C@H]1CC[C@H]2C3=C[C@@H](NCCCCNCCCN)[C@@]4(O)C[C@@H](O)CC[C@]4(C)[C@H]3CC[C@]12C | <5 um | Not Active | 50 um | Not Active |  |  |  | 
CCCC(=O)O[C@H]1CC[C@]2(C)[C@H]3CC[C@]4(C)[C@@H]([C@H](C)CCCC(C)C)CC[C@H]4[C@@H]3C[C@@H](NCCc3c[nH]cn3)[C@@]2(O)C1 | inactive |  | inactive |  | 8.2 | 9.4 |  | 
CC(=O)O[C@H]1CC[C@]2(C)[C@H]3CC[C@]4(C)[C@@H]([C@H](C)CCCC(C)C)CC[C@H]4[C@@H]3C[C@@H]3O[C@@]32C1 | inactive | Not Active | inactive | Not Active |  |  |  | 
CC(C)CCC[C@@H](C)[C@H]1CC[C@H]2[C@@H]3C[C@@H](NCCCNCCCCN)[C@@]4(O)C[C@@H](O)CC[C@]4(C)[C@H]3CC[C@]12C | <5 um | Not Active | 50 um | Not Active |  |  |  | 
C[C@]12CC[C@H]3[C@@H](C[C@@H](NCCc4c[nH]cn4)[C@@]4(O)C[C@@H](O)CC[C@]34C)[C@@H]1CC[C@@H]2O | inactive |  | inactive |  | 9.8 | 7.3 |  | 
CC(C)CCC[C@@H](C)[C@H]1CC[C@H]2[C@@H]3C[C@@H](NCCCCN)[C@@]4(O)C[C@@H](O)CC[C@]4(C)[C@H]3CC[C@]12C | 5 um |  | 10 um |  | 2.1 | 2.6 |  | 
CC(C)CCC[C@@H](C)[C@H]1CC[C@H]2[C@@H]3C[C@@H](NCCCCNCCCN)[C@@]4(O)C[C@@H](O)CC[C@]4(C)[C@H]3CC[C@]12C | <5 um | Not Active | 50 um | Not Active |  |  | inactive | inactive
CC(C)CCC[C@@H](C)[C@H]1CC[C@H]2C3=C[C@@H](NCCc4c[nH]cn4)[C@@]4(O)C[C@@H](O)CC[C@]4(C)[C@H]3CC[C@]12C | <5 um |  | 5 um |  | 7.6 | 5.3 |  | 
NCCCNCCCCNCCCN [SPERMINE] | inactive | Not Active | inactive | Not Active |  |  |  | 
CC(C)CCC[C@@H](C)[C@H]1CC[C@H]2[C@@H]3C[C@@H](NCCCNCCCCNCCCN)[C@@]4(O)C[C@@H](O)CC[C@]4(C)[C@H]3CC[C@]12C | <5 um | Not Active | 10 um | Not Active |  |  |  | 
C[C@]12CC[C@H]3[C@@H](C[C@@H]4O[C@@]45C[C@@H](O)CC[C@]35C)[C@@H]1CC[C@@H]2O | inactive | Not Active | inactive | Not Active |  |  |  | 
